Consider eleven molecules from ChEMBL document CHEMBL1148000, “Naphthyl piperazines with dual activity as 5-HT1D antagonists and 5-HT reuptake inhibitors” (Bioorg Med Chem Lett, 2007).

Activity calls are given as the source filed them. No cut-off for these calls is given here.

The target of test [1] is T1, Adrenergic receptor alpha-1 (Rattus norvegicus, UniProt P15823+P23944+P43140).
T1 sequence (P15823 whole entry): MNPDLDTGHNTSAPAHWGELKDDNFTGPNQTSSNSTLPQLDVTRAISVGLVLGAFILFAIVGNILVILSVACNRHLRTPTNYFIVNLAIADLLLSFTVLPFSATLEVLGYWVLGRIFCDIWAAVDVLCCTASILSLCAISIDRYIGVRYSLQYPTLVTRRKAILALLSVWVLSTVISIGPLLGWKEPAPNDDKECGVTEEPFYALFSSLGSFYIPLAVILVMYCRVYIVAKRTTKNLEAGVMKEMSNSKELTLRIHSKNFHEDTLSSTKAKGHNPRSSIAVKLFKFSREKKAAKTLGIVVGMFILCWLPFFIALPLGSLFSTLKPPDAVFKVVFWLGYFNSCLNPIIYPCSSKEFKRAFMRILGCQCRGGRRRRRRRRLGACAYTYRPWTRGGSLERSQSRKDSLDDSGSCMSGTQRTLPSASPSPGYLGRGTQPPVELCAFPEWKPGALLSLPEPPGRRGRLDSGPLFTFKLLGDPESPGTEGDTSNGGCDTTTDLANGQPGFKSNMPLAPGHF
T1 sequence (P23944 whole entry): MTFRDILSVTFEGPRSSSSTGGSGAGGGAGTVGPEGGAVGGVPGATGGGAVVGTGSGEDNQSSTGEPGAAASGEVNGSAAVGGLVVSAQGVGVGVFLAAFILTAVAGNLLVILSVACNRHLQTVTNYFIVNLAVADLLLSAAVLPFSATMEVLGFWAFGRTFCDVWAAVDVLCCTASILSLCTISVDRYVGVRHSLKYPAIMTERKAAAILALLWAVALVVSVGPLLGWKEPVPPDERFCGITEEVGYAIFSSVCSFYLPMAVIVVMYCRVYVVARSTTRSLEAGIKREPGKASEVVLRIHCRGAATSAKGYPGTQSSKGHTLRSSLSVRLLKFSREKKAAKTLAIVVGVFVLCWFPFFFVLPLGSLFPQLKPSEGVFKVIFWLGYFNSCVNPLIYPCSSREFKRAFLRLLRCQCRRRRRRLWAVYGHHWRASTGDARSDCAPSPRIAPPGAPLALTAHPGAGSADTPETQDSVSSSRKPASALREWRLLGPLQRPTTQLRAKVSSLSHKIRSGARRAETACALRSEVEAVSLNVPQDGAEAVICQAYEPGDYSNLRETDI
T1 sequence (P43140 whole entry): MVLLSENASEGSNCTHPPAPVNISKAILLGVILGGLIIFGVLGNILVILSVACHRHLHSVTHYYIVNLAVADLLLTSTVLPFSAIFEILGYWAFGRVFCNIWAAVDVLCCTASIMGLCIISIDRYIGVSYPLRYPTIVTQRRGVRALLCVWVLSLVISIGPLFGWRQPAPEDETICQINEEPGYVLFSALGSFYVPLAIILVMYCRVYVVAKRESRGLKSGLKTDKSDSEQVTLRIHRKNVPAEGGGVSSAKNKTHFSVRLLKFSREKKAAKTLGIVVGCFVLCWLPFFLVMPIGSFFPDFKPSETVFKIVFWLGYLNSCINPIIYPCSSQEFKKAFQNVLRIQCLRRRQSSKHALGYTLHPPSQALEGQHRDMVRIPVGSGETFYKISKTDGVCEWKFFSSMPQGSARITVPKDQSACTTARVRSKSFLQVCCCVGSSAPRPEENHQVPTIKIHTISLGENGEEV
The test can be described thus: Displacement of [3H]prazosin from adrenergic alpha-1 receptor in rat cortical membranes. It is filed as cell membranes, Membrane. The essentials:
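Rat cortex membranes were used, with [3H]-prazosin as radioligand for α1 binding. Ki (nM) is the mean of runs in triplicate.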

The target of test [2] is 5-hydroxytryptamine receptor 1B (Homo sapiens, UniProt P28222). Kind of test: Displacement of [3H]GR-125743 from human 5HT1B expressed in LM(tk-) cells. The class given is cell-based. The essentials: (§1)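 Human 5-HT1B or 5-HT1D receptors were cloned into L-M(tk-) cells, and membrane homogenates were prepared from these cells. Binding used [3H]-GR125743 as radioligand. Ki (nM) is the mean of runs in triplicate.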
5-hydroxytryptamine receptor 1B, sequence (P28222 whole entry): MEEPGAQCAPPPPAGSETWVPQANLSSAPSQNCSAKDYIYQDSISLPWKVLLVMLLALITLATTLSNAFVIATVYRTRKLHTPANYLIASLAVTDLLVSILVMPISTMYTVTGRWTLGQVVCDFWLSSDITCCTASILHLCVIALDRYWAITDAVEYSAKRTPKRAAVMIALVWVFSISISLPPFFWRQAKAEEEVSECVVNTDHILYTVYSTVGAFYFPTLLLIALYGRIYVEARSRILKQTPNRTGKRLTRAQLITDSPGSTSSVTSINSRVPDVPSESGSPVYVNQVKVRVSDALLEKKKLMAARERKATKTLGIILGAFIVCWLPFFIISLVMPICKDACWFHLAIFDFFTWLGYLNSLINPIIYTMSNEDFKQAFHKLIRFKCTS

Another test concerns Hypothalamus. The test can be described thus: Increase in extracellular 5HT level in guinea pig hypothalamus at 10 mg/kg, po after 3 hrs. It is filed as functional, organism-based. Set-up: dose 10 mg/kg. The settings on record: Cavia porcellus. The essentials: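 Microdialysis was done in the hypothalamus of freely moving guinea pigs. Dosing was 10 mg/kg po. Extracellular 5-HT is expressed as a percentage of a pre-injection control period, assessed over 3 h post-dose, as means + SEM.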

Another test has as its target D(2) dopamine receptor (Rattus norvegicus, UniProt P61169). Kind of test: Displacement of [3H]raclopride from dopamine D2 receptor in rat caudate membranes. It is filed as cell membranes, Membrane. The essentials:
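D2 binding was measured in rat caudate membranes with [3H]-raclopride. Ki (nM) is the mean of runs in triplicate.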

Test [3] concerns the target T2, 5-hydroxytryptamine receptor 1A (Homo sapiens, UniProt P08908).
T2 sequence (P08908 whole entry): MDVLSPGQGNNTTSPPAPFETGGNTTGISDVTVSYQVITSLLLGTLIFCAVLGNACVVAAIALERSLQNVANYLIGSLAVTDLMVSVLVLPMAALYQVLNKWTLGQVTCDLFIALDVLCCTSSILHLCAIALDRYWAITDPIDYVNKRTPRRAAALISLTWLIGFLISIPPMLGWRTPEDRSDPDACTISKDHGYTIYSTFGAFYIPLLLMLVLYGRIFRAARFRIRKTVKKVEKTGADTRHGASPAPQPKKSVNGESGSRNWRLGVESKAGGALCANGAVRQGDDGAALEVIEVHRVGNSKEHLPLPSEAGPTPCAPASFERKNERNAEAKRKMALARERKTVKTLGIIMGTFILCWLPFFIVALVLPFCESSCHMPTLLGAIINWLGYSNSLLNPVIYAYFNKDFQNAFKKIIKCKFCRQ
The test can be described thus: Displacement of [3H]8-OH-DPAT from human 5HT1A expressed in LM(tk-) cells. It is filed as cell-based. The essentials:
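Human 5-HT1A was cloned into L-M(tk-) cells, and membrane homogenates were prepared. Binding used [3H]-8-OH-DPAT as radioligand. Ki (nM) is the mean of runs in triplicate.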

Test [4] addresses Sodium-dependent serotonin transporter (Homo sapiens, UniProt P31645). Kind of test: Displacement of [3H]citalopram from human 5HT transporter expressed in HEK293 cells. The class given is cell-based. The essentials:
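Human serotonin transporter was expressed in HEK293 cells. Inhibition was measured as displacement of [3H]-citalopram. Ki (nM) is the mean of runs in triplicate.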

In test [5] the target is T3, 5-hydroxytryptamine receptor 1D (Homo sapiens, UniProt P28221). The test can be described thus: Functional antagonism of 5-HT-stimulated GTP-gamma-[35S] binding to human 5HT1D expressed in LM(tk-) cells at 30 nM. Set-up: scale not given: the % may be the effect or the level left.
T3 sequence (P28221 whole entry): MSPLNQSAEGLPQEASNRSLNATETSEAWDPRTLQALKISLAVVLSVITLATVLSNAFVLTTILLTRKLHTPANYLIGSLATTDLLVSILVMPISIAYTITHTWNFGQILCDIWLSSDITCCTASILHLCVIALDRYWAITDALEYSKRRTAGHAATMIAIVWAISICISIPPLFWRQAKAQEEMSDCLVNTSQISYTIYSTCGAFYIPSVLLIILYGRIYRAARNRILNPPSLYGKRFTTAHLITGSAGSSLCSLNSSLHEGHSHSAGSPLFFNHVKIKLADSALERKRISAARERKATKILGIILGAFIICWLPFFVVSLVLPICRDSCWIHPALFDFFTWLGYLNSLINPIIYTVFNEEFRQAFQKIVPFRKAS
For test [6], the target named is T3, 5-hydroxytryptamine receptor 1D. Kind of test: Displacement of [3H]GR-125743 from human 5HT1D expressed in LM(tk-) cells. It is filed as cell-based. The essentials: as §1
For test [7] the target is unchanged. The test can be described thus: Antagonist activity at human 5HT1D expressed in LM(tk-) cells by [35S]GTPgamma binding assay. The class given is functional, cell-based. The essentials:
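5-HT dose–response curves for [35S]GTPγS binding were run in LM(tk-) cells stably expressing the human 5-HT1D receptor. Antagonism was read as the rightward shift of these curves. Results are given as KB or as % displacement at 30 nM.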

D(2) dopamine receptor, sequence (P61169 whole entry): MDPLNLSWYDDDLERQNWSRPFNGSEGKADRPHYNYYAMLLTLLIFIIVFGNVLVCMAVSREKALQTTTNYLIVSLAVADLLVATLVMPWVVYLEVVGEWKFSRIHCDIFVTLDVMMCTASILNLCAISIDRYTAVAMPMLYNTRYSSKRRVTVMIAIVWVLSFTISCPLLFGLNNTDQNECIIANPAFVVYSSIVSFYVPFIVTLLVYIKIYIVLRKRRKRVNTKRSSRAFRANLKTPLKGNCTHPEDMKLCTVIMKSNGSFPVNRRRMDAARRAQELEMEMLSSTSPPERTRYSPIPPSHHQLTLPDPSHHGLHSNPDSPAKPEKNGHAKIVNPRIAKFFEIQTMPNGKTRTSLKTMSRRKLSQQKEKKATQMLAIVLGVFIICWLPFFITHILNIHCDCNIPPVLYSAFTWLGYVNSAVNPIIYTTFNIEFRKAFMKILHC
Sodium-dependent serotonin transporter, sequence (P31645 whole entry): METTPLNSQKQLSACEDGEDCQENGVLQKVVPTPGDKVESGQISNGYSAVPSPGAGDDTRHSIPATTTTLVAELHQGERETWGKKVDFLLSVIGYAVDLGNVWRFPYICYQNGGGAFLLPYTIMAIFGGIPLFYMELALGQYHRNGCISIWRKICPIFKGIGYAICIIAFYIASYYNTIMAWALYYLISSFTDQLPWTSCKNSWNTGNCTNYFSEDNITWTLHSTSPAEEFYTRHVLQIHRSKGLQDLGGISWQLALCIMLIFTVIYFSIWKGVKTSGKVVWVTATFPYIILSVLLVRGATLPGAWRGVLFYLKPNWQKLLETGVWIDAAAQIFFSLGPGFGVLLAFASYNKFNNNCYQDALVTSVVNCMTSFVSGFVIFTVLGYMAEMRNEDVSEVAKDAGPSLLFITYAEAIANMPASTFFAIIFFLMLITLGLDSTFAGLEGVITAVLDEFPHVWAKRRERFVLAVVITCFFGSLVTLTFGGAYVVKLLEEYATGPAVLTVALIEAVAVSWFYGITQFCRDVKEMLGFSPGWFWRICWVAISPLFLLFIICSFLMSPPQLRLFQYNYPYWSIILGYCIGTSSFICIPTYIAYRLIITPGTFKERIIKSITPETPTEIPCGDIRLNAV

For `C[C@H]1CN(c2cccc3cc(C#N)ccc23)CCN1CC[C@@H]1OCCc2cc(C(N)=O)ccc21`, the Ki amounted to 353 nM in test [1]; 21 nM in test [2]; 287 nM at D(2) dopamine receptor; 26 nM in test [3]; 2.2 nM in test [4]; 0.9 nM in test [6]. Also, the result with Hypothalamus was Active. In addition, the Activity in test [5] was 124%.

For `C[C@H]1CN(c2ccc3cc(F)ccc3c2)CCN1CC[C@@H]1OCCc2cc(C(N)=O)ccc21`, the Ki in test [1] was 91 nM; in test [2] it was greater than 1000 nM; on D(2) dopamine receptor, 1170 nM; in [3], 307 nM; in test [4], 2.1 nM; in test [6] it was 14 nM. Further, the antagonist dissociation constant (Kb) in [7] worked out at 4.05 nM.

As for `C[C@@H]1CN(c2cccc3cc(F)ccc23)CCN1CC[C@H]1OCCc2cc(C(N)=O)ccc21`, the Ki in [1] was 74 nM; in test [2], 91 nM; on D(2) dopamine receptor, 78 nM; in test [3], 105 nM; in test [4], 7.4 nM; in test [6], 88 nM. The Kb in test [7] was 11.1 nM.

Regarding `NC(=O)c1ccc2c(c1)CCO[C@H]2CCN1CCN(c2ccc3cc(F)ccc3c2)CC1`, the inhibitory constant (Ki) in test [1] is 96 nM; in test [2], greater than 1000 nM; at D(2) dopamine receptor, 704 nM; in test [4], 8.1 nM; in test [6], 10 nM. For the same molecule, the Kb in test [7] was 0.86 nM.

Take `C[C@@H]1CN(c2cccc3cc(F)ccc23)CCN1CC[C@@H]1OCCc2cc(C(N)=O)ccc21`: the Ki in test [1] is 80 nM; in test [2] it was 103 nM; on D(2) dopamine receptor, 71 nM; in test [3], 115 nM; in test [4] it was 3 nM; in test [6], 7 nM. Also, in [7], the Kb stood at 0.01 nM.

As for `NC(=O)c1ccc2c(c1)CCOC2CCN1CC=C(c2c[nH]c3cc(F)ccc23)CC1` (centres undefined), the inhibitory constant (Ki) stood at 0.7 nM in test [1]; 203 nM in test [2]; 42 nM on D(2) dopamine receptor; 0.1 nM in test [4]; 8 nM in [6]. The molecule also came in with a Kb in test [7] of 4.3 nM.

In the case of `C[C@H]1CN(c2cccc3cc(F)ccc23)CCN1CC[C@@H]1OCc2cc(C(N)=O)ccc21`, the Ki in [1] is 64 nM; in test [2], 114 nM; at D(2) dopamine receptor, 26 nM; in test [3] it was 13 nM; in test [4], 1.3 nM; in test [6], 14 nM. The molecule also gave a Kb in test [7] of 0.05 nM.

On to `N#Cc1ccc2c(N3CCN(CC[C@@H]4OCCc5cc(C(N)=O)ccc54)CC3)cccc2c1`, for which the Ki in test [1] amounted to 178 nM; in [2], 15 nM; at D(2) dopamine receptor it was 88 nM; in test [3], 16 nM; in test [4], 5.7 nM; in test [6] it was 1 nM. This molecule came in with an Activity in test [5] of 101%.

In the case of `C[C@@H]1CN(c2cccc3cc(F)ccc23)CCN1CCC1OCCc2cc(C(N)=O)ccc21` (some centres undefined), the inhibitory constant (Ki) in test [1] was found to be 16 nM; in test [2], 281 nM; on D(2) dopamine receptor, 4.7 nM; in test [4], 0.8 nM; in test [6], 56 nM. This molecule also came in with a Kb in [7] of 0.01 nM.

In the case of `C[C@H]1CN(c2cccc3cc(C#N)ccc23)CCN1CC[C@H]1OCc2cc(C(N)=O)ccc21`, the Ki in [1] turned out to be 338 nM; in test [2], 88 nM; at D(2) dopamine receptor it was 346 nM; in test [4], 1.3 nM; in test [6] it was 1.8 nM. Also, in test [7], the antagonist dissociation constant (Kb) was found to be 0.18 nM.

`C[C@H]1CN(c2cccc3cc(F)ccc23)CCN1CC[C@H]1OCc2cc(C(N)=O)ccc21`: the Ki in test [1] was 43 nM; in test [2], greater than 1000 nM; on D(2) dopamine receptor it was 107 nM; in [3] it was 13 nM; in [4] it was 8.8 nM; in [6] it was 67 nM. Also, in test [7], the Kb stood at 1.9 nM.
